Reference: ChEMBL document CHEMBL4837218, “Synthesis and in vitro antitumour activity of 4(R)-methyl-3-O-phosphonomethyl-α-l-threose nucleosides” (Eur J Med Chem, 2021)

Key:
[1] = test system: Human immunodeficiency virus 1; assay: Anti-HIV activity against HIV-1 3B infected in human MT4 cells assessed as protection against virus-induced cytopathicity measured after 5 days by MTT assay; format: functional, organism-based; details: Human immunodeficiency virus 1, 3B, MT4, 120 h
HeLa = assay: Anticancer activity against human HeLa cells assessed as inhibition of cell growth measured after 72 hrs by MTT assay; format: functional, cell-based
How it was run: (§1)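 Cells seeded at 3000 exponentially growing cells/well and incubated 12 h at 37 °C. Medium then replaced with fresh medium containing graded compound concentrations for 72 h; 5-FU positive control. MTT (5 mg/mL solution) added for 4 h, formazan dissolved in DMSO, absorbance read at 570 nm (reference 630 nm). Relative percentage inhibition of viable cells calculated; IC50 reported as mean ± standard deviation.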

MGC-803 = assay: Anticancer activity against human MGC-803 cells assessed as inhibition of cell growth measured after 72 hrs by MTT assay; format: functional, cell-based; details: MGC-803, 72 h; how it was run: as §1
MCF7 = assay: Anticancer activity against human MCF7 cells assessed as inhibition of cell growth measured after 72 hrs by MTT assay; format: functional, cell-based; details: MCF7, 72 h; how it was run: as §1

Row | SMILES | IC50 (HeLa) | IC50 (MGC-803) | IC50 (MCF7) | EC50 [1]
1 | Cc1cn([C@H]2C[C@@H](OCP(=O)(O)O)CO2)c(=O)[nH]c1=O | – | – | – | 6.59 µM
2 | Nc1ncnc2c1ncn2[C@H]1C[C@@H](OCP(=O)(O)O)CO1 | – | – | – | 2.5 µM
3 | C[C@H]1O[C@@H](n2ccc(N)nc2=O)[C@H](O)[C@H]1OCP(=O)(O)O | > 16 µM | > 16 µM | > 16 µM | –
4 | C[C@H]1O[C@@H](n2ccc(=O)[nH]c2=O)[C@H](O)[C@H]1OCP(=O)(O)O | > 16 µM | > 16 µM | > 16 µM | –

Now from value to molecule, other results behind:

Row | IC50 (HeLa) | IC50 (MGC-803) | IC50 (MCF7) | SMILES | EC50 [1]
5 | > 16 µM | > 16 µM | > 16 µM | C[C@H]1O[C@@H](n2cc(F)c(=O)[nH]c2=O)[C@H](O)[C@H]1OCP(=O)(O)O | –
6 | > 16 µM | > 16 µM | > 16 µM | C[C@H]1O[C@@H](n2cc(Cl)c(=O)[nH]c2=O)[C@H](O)[C@H]1OCP(=O)(O)O | –
7 | > 16 µM | > 16 µM | > 16 µM | Cc1cn([C@@H]2O[C@H](C)[C@H](OCP(=O)(O)O)[C@H]2O)c(=O)[nH]c1=O | –
8 | > 16 µM | > 16 µM | > 16 µM | C[C@H]1O[C@@H](n2cnc3c(N)ncnc32)[C@H](O)[C@H]1OCP(=O)(O)O | –
9 | > 16 µM | > 16 µM | > 16 µM | C[C@H]1O[C@@H](n2cc(F)c(N)nc2=O)[C@H](O)[C@H]1OCP(=O)(O)O | –
